Measured values from publication PMC5817915 (European journal of medicinal chemistry, 2017).
Where a name gives a salt, the structure may show the parent alone.

What was measured:
[1] = molecular target: PTPRZ1 (Homo sapiens, UniProt P23471); assay: In vitro dephosphorylation assay, phosphate sensor reagent, p-NPP substrate; type: biochemical; conditions: for inhibition at 1 µM: read-out: inhibition of the phosphatase activity of PTPRZ1
Outline: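 Single-concentration screen: human recombinant PTPRZ1 (0.1 μM) incubated with test compound at 1.0 μM and p-NPP substrate. Phosphate release was detected with a phosphate sensor reagent by fluorescence (excitation 430 nm, emission 450 nm) and expressed as percent inhibition of phosphatase activity.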

[2] = test system: TrkA (Tyr490); assay: Western blot of TrkA phosphorylation in SH-SY5Y cells; type: cell-based, human; conditions: SH-SY5Y cells, 1.0, 5.0 and 10.0 μM, 20 minutes
Outline: (§1)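 Human SH-SY5Y cells, grown in EMEM/F12 (1:1) with 10% FBS at 37 °C and 5% CO2, were switched to serum-free medium just before treatment. They were then exposed to test compound (1.0, 5.0, 10.0 μM) or DMSO vehicle for 20 min and lysed in Tris-HCl pH 7.5/Triton buffer with phosphatase and protease inhibitors. Lysate (20 μg protein) was run on SDS-PAGE and blotted to PVDF. Blots were probed for phospho-TrkA (Y490) or phospho-ALK (Y1278), reprobed for total TrkA or ALK, and detected by ECL. Densitometry data are mean ± S.E.M., analysed by one-way ANOVA with Tukey post-hoc.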

[3] = test system: ALK (Tyr1278); assay: Western blot of ALK phosphorylation in SH-SY5Y cells; type: cell-based, human; conditions: SH-SY5Y cells, 1.0, 5.0 and 10.0 μM, 20 minutes
Outline: as §1

[4] = molecular target: T1, PTP1B (Homo sapiens, UniProt P18031); assay: In vitro dephosphorylation assay, phosphate sensor reagent, p-NPP substrate; type: biochemical; conditions: from IC50 values of Table 2
T1 sequence (P18031 1-435): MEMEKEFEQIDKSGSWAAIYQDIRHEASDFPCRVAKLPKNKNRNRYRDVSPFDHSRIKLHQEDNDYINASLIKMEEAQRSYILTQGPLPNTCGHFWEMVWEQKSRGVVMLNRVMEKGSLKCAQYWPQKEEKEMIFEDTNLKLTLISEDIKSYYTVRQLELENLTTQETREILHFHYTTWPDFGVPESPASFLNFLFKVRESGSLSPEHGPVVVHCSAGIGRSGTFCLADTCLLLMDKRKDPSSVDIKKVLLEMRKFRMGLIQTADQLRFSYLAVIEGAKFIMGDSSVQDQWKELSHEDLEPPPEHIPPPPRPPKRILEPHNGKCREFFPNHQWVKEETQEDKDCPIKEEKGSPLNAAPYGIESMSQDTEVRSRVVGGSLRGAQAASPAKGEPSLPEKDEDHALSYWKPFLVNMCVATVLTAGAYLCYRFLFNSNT
Outline: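 Human recombinant PTPRZ1 and PTP1B, each at 0.1 μM, tested against test compound at 0.001–100 μM with p-NPP as substrate. Released inorganic phosphate was detected with a phosphate sensor reagent as a fluorescence increase (excitation 430 nm, emission 450 nm). IC50 values were calculated for each enzyme, and selectivity was judged by comparing the PTPRZ1 and PTP1B IC50s.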

[5] = test system: PC12 cells; assay: Amphetamine-induced toxicity, cell viability by MTT; type: cell-based, Rat; conditions: amphetamine 1 mM, compound 1.0 μM, 24 hours
Outline: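 Rat PC12 cells grown in RPMI-1640 with 10% FBS, seeded at 10^4 cells/well, then co-incubated with amphetamine (1.0 mM) and test compound (1.0 μM). For MTT, cells were PBS-washed and given fresh medium with MTT (5 mg/mL stock) for 4 h. Formazan was dissolved in DMSO with 10 min shaking at RT, and absorbance read at 570 nm. Data are mean ± S.E.M., analysed by one-way ANOVA with Tukey post-hoc.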

[6] = test system: HeLa cells; assay: Total tyrosine phosphorylation ELISA; type: cell-based; conditions: at any of 0.1, 1.0 and 10.0 μM
Outline: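 HeLa cells in RPMI-1640 with 10% FBS were seeded at 2 × 10^4 cells/well in triplicate and serum-starved 24 h. They were then treated 10 min with test compound at 0.1, 1.0 or 10.0 μM, with 0.25% DMSO as vehicle control and EGF (50 ng/mL, 10 min) as positive control. Total phosphotyrosine was measured with a tyrosine phosphorylation ELISA kit and compared with vehicle.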

[7] = In vivo permeability study, GC-MS detection in plasma and brain; conditions: mice, 1h post-gavage, 60 mg/kg
Outline: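 Mice were dosed by oral gavage at 60 mg/kg and killed 1 h later; brain and plasma were collected. Brain (50–100 mg) was bead-homogenised in ethyl acetate, then the supernatant was dried and taken up in heptane. Plasma (100 μL) was precipitated with 3 volumes of cold methanol at -2 °C for 20 min, dried and reconstituted in heptane. Samples were analysed by GC-MS (EI 70 eV), quantifying the extracted ion at m/z 191.0137 (LOQ ~70 ng/mL).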

[8] = test system: alcohol-induced reward; conditions: mice; cited from earlier work

Sequence of PTPRZ1 (P23471 25-2315): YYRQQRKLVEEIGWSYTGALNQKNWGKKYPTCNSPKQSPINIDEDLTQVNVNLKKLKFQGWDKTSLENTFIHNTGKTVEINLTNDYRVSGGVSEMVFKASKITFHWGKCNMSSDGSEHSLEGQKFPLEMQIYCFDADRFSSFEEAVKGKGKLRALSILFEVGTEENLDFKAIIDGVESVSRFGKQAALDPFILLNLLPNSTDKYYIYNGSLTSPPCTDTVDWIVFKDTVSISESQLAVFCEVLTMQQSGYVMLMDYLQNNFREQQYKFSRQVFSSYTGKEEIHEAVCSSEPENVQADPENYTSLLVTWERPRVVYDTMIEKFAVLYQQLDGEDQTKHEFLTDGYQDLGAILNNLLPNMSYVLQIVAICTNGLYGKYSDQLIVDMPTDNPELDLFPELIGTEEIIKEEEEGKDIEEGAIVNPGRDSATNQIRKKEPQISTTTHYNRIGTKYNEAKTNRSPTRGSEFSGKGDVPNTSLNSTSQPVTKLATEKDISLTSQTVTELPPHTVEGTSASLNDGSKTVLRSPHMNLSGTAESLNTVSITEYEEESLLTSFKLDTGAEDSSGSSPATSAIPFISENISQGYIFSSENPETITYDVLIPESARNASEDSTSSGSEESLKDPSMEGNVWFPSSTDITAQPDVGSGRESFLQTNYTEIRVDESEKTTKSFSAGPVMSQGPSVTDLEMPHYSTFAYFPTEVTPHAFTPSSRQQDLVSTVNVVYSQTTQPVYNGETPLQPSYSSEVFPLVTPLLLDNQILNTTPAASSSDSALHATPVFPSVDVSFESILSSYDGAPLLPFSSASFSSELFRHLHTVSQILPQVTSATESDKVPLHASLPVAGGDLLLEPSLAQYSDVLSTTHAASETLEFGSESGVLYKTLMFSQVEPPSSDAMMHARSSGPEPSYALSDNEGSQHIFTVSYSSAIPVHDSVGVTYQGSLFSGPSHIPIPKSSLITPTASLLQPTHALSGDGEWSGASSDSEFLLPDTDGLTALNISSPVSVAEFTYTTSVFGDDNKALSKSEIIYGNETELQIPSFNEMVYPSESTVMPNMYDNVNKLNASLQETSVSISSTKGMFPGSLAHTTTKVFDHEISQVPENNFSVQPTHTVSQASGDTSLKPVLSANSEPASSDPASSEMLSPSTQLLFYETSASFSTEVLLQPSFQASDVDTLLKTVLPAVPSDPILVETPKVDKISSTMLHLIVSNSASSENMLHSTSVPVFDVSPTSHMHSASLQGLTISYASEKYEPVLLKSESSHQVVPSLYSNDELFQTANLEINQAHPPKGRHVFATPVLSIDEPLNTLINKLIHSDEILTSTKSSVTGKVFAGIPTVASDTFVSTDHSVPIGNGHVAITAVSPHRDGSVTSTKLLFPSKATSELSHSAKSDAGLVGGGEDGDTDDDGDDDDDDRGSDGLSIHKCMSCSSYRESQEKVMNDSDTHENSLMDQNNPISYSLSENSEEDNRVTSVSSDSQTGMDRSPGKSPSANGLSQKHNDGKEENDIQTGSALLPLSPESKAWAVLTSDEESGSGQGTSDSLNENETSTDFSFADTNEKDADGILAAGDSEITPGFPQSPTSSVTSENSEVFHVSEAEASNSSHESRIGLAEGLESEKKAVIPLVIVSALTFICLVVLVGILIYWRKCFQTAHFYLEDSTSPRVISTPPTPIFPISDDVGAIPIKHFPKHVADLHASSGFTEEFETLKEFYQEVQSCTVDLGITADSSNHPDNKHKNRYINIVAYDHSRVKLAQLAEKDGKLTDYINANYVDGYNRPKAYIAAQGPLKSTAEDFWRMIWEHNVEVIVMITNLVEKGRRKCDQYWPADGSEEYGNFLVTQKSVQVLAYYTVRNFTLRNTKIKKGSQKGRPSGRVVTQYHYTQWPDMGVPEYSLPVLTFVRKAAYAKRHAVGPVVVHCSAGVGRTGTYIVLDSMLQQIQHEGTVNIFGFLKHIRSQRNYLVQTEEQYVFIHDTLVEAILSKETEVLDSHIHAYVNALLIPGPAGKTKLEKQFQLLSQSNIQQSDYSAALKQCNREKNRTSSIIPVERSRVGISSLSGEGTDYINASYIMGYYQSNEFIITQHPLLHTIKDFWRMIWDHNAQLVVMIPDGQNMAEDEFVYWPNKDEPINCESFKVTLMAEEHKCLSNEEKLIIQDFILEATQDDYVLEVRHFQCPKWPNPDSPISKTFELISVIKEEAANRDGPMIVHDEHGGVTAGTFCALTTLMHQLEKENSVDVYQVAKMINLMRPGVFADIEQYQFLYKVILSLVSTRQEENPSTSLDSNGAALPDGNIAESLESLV

O=C(Cc1ccc(S(=O)(=O)C(F)(F)F)cc1)Nc1ccc(S(=O)(=O)C(F)(F)F)cc1 [5b, N,2-bis(4-((trifluoromethyl)sulfonyl)phenyl)acetamide]
inhibition at 1 µM [1]: ≥ 10%

FC(F)(F)Sc1ccc(CNCc2ccc(SC(F)(F)F)cc2)cc1 [12b, Bis(4-((trifluoromethyl)thio)benzyl)amine hydrochloride]
inhibition at 1 µM [1]: ≥ 10%
increase of tyrosine phosphorylation of TrkA [2]: 2–3 fold
increase in phosphorylation of ALK 140 kDa isoform [3]: 2 fold
selectivity PTPRZ1 versus PTP1B [4]: strongly and selectively inhibit PTPRZ1
effect on amphetamine-induced loss of PC12 cell viability [5]: the same trend was observed

O=C(Cc1ccc(SC(F)(F)F)cc1)NCc1ccc(SC(F)(F)F)cc1 [4c, N-(4-((Trifluoromethyl)thio)benzyl)-2-(4-((trifluoromethyl)thio)phenyl)acetamide]
selectivity PTPRZ1 versus PTP1B [4]: remarkable selectivity against PTP1B

FC(F)(F)Sc1ccc(NCc2ccccc2)cc1 [12d, N-benzyl-4-((trifluoromethyl)thio)aniline]
inhibition at 1 µM [1]: ≥ 10%
increase of Phospho-Tyr levels [6]: ≥ 10%

FC(F)(F)Sc1ccc(COc2ccc(SC(F)(F)F)cc2)cc1 [10a, (Trifluoromethyl)(4-((4-((trifluoromethyl)thio)benzyl)oxy)phenyl)sulfane]
inhibition at 1 µM [1]: ≥ 10%
increase of tyrosine phosphorylation of TrkA [2]: 2–3 fold
ability to cross the BBB [7]: can cross the BBB
increase of Phospho-Tyr levels [6]: ≥ 10%
selectivity PTPRZ1 versus PTP1B [4]: strongly and selectively inhibit PTPRZ1
effect on amphetamine-induced loss of PC12 cell viability [5]: significantly prevented amphetamine-induced loss of PC12 cell viability
effect on alcohol-induced reward [8]: completely blocked alcohol-induced reward in mice

O=S(=O)(c1ccc(COc2ccc(S(=O)(=O)C(F)(F)F)cc2)cc1)C(F)(F)F [compound 1, 1-((Trifluoromethyl)sulfonyl)-4-((4-((trifluoromethyl)sulfonyl)benzyl)oxy)benzene, reference compound]
PTPRZ1 phosphatase activity inhibition [1]: failed to inhibit PTPRZ1 phosphatase activity

FC(F)(F)Sc1ccc(CN(Cc2ccc(SC(F)(F)F)cc2)Cc2ccc(SC(F)(F)F)cc2)cc1 [compound 13, tris(4-((trifluoromethyl)thio)benzyl)amine]
increase of Phospho-Tyr levels [6]: ≥ 10%
